Data set [1] is described as follows: Oral bioavailability in Wistar rat at 5 mg/kg administered via gavage by LC-MS/MS analysis. In kind it is ADME, organism-based. The conditions noted are these: in vivo. The gist of the method: (§1)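 Wistar rats given a single 5 mg/kg oral dose. Plasma concentration–time profiles were plotted as mean ± SEM and sampled through 24 h postdose.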
Another data set deals with Histone deacetylase 8 (Homo sapiens, UniProt Q9BY41). As to the kind of experiment: Inhibition of C-terminal His tagged human recombinant HDAC8 (1 to 377 residues) expressed in Baculovirus infected insect cells in presence of ATP. The gist of the method: (§2)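 HDAC enzyme inhibition was run by a contract laboratory.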
In a further data set the test system is PC-3. As to the kind of experiment: cells. The conditions noted are these: Homo sapiens, PC-3, 72 h. It is filed as functional, cell-based.
A further data set has as its system TAMH. As to the kind of experiment: cells. It is filed as ADME, cell-based. The conditions noted are these: Mus musculus, 24 h.
Data set [2] can be described thus: Terminal half life in Wistar rat at 5 mg/kg, po administered via gavage by LC-MS/MS analysis. The conditions noted are these: in vivo, read-out: beta t1/2 (converted). It is filed as ADME, organism-based. The gist of the method: as §1
The target in data set [3] is Tyrosine-protein kinase JAK1 (Homo sapiens, UniProt P23458). As to the kind of experiment: Inhibition of human JAK1 using poly[Glu:Tyr] as substrate in presence of [gamma-33P]-ATP. The method, boiled down:
(§3)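 Kinase inhibition was tested by radiometric "Hotspot" profiling at a contract laboratory with 10 μM ATP.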

Data set [4] can be described thus: Thermodynamic aqueous solubility of the compound at pH 7.4 after 3 hrs by UV absorbance based assay. In kind it is physicochemical. The conditions noted are these: read-out: Therm_solubility. The gist of the method: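 A 20 mM DMSO stock was diluted 1:100 into pH 7.4 PBS, then shaken at 250 rpm for 3 or 24 h at 22.5 ± 2.5 °C. The mixture was filtered and the filtrate diluted with acetonitrile/universal buffer. Absorbance was read at 310 nm against a 6.25–200 μM calibration curve, in triplicate.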

Data set [5] deals with Rho-associated protein kinase 2 (Homo sapiens) (UniProt O75116). As to the kind of experiment: Inhibition of wild type human ROCK2 (M1 to T431 residues) expressed in mammalian cells assessed as residual activity at 1 uM by KINOMEscan assay relative to control. It is filed as cell-based.
Data set [6] has as its target T1, Tyrosine-protein kinase JAK3 (Homo sapiens, UniProt P52333).
T1 sequence (P52333 whole entry): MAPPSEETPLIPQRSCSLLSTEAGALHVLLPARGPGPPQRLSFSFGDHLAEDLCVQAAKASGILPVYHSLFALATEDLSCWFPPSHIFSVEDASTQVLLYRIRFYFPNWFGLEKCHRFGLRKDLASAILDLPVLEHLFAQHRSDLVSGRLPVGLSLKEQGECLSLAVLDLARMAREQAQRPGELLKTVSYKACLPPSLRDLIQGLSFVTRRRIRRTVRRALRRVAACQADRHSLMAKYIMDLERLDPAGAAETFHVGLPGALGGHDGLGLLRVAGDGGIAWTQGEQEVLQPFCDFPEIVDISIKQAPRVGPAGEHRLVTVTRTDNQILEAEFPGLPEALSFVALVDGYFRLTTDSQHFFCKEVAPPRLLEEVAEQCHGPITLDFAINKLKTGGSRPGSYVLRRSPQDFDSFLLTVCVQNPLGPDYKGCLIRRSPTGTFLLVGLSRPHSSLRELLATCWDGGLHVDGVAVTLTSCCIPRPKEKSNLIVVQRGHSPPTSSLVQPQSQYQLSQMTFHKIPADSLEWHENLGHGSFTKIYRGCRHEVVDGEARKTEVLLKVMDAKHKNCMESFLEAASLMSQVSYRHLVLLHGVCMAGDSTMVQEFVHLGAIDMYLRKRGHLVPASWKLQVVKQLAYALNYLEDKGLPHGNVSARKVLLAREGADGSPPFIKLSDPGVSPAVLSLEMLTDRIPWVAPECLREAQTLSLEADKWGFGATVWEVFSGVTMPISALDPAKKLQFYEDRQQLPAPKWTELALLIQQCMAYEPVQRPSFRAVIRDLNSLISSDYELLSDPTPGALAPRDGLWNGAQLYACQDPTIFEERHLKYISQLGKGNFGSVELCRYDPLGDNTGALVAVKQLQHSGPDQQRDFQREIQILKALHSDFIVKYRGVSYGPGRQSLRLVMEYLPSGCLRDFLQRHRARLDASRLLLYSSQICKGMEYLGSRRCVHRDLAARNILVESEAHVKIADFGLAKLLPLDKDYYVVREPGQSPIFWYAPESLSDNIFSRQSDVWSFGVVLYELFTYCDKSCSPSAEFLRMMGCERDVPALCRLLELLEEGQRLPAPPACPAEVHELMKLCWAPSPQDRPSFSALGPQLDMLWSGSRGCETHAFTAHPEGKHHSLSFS
As to the kind of experiment: Inhibition of human JAK3 using GEEEEYFELVKKKK as substrate in presence of [gamma-33P]-ATP. The method, boiled down: as §3

The target of data set [7] is Polyamine deacetylase HDAC10 (Homo sapiens, UniProt Q969S8). As to the kind of experiment: Inhibition of human HDAC10 using fluorogenic peptide from p53 residues 379 to 382 as substrate in presence of ATP. The method, boiled down:
as §2

By bioavailability is commonly meant dose-corrected exposure relative to a reference, in per cent. A low value points to little systemic uptake. In general, IC50 refers to the point on the concentration scale where inhibition reaches its midpoint.

Molecules are shown by their SMILES. ≈ marks a conversion by molar mass, not a printed value.

Chain of Polyamine deacetylase HDAC10 (Q969S8 whole entry, the tested form may be a part): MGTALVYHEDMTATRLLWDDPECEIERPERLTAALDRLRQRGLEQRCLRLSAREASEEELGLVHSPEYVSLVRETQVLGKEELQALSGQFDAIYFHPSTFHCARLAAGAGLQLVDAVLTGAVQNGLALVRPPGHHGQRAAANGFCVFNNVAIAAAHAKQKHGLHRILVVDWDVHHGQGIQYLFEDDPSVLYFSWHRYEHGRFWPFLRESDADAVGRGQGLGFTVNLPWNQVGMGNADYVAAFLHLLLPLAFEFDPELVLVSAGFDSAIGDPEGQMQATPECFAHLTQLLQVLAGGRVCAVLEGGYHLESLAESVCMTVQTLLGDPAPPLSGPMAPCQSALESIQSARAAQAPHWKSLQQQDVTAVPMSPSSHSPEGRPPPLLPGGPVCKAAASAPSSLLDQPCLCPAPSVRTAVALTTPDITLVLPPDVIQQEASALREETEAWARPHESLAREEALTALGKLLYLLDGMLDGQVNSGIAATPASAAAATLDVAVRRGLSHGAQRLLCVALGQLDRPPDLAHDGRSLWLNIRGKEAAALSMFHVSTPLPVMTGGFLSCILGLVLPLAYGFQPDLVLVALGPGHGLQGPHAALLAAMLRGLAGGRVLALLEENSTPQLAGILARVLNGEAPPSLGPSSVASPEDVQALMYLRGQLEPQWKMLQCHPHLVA
Chain of Tyrosine-protein kinase JAK1 (P23458 whole entry): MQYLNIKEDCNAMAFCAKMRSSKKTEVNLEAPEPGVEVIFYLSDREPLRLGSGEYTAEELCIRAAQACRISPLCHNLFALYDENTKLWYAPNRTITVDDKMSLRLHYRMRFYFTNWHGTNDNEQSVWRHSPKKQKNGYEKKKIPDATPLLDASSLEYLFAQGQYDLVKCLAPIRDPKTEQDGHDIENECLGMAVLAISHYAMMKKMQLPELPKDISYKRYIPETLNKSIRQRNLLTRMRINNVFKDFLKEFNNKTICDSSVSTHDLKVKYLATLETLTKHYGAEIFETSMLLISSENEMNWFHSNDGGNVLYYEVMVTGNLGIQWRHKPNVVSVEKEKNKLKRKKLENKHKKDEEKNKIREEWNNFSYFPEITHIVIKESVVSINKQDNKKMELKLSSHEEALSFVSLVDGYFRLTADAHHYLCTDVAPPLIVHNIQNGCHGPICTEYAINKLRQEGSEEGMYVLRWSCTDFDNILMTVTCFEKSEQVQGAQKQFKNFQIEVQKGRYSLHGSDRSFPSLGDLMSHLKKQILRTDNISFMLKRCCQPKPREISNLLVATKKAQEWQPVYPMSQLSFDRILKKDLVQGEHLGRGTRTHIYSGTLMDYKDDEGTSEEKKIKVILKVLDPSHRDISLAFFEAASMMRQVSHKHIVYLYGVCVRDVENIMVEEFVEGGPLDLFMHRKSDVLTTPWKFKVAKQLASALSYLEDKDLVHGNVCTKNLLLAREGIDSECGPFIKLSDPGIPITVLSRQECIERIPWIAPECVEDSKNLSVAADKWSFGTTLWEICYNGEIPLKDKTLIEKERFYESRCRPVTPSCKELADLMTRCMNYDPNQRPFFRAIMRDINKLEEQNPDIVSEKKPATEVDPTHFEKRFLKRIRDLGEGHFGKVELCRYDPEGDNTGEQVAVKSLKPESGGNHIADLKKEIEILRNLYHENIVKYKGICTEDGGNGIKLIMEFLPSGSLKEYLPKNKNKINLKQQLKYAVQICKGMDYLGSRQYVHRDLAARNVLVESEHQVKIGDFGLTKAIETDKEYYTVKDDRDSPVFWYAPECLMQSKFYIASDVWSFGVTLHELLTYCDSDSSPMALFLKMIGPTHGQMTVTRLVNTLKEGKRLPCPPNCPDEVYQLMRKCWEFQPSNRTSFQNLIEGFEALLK
Chain of Histone deacetylase 8 (Q9BY41 whole entry, the tested form may be a part): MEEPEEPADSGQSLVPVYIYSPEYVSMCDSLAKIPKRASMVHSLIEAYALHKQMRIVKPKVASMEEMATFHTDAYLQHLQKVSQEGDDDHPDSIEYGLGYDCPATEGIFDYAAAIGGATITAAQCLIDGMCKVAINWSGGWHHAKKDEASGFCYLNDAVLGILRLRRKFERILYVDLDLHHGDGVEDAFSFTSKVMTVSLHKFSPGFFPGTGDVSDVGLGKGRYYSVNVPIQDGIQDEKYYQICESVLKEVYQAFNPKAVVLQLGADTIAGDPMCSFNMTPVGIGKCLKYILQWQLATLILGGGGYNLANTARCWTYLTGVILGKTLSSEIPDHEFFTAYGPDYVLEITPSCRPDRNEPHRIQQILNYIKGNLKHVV
Chain of Rho-associated protein kinase 2 (Homo sapiens) (O75116 whole entry, looked up, the tested form may be a part): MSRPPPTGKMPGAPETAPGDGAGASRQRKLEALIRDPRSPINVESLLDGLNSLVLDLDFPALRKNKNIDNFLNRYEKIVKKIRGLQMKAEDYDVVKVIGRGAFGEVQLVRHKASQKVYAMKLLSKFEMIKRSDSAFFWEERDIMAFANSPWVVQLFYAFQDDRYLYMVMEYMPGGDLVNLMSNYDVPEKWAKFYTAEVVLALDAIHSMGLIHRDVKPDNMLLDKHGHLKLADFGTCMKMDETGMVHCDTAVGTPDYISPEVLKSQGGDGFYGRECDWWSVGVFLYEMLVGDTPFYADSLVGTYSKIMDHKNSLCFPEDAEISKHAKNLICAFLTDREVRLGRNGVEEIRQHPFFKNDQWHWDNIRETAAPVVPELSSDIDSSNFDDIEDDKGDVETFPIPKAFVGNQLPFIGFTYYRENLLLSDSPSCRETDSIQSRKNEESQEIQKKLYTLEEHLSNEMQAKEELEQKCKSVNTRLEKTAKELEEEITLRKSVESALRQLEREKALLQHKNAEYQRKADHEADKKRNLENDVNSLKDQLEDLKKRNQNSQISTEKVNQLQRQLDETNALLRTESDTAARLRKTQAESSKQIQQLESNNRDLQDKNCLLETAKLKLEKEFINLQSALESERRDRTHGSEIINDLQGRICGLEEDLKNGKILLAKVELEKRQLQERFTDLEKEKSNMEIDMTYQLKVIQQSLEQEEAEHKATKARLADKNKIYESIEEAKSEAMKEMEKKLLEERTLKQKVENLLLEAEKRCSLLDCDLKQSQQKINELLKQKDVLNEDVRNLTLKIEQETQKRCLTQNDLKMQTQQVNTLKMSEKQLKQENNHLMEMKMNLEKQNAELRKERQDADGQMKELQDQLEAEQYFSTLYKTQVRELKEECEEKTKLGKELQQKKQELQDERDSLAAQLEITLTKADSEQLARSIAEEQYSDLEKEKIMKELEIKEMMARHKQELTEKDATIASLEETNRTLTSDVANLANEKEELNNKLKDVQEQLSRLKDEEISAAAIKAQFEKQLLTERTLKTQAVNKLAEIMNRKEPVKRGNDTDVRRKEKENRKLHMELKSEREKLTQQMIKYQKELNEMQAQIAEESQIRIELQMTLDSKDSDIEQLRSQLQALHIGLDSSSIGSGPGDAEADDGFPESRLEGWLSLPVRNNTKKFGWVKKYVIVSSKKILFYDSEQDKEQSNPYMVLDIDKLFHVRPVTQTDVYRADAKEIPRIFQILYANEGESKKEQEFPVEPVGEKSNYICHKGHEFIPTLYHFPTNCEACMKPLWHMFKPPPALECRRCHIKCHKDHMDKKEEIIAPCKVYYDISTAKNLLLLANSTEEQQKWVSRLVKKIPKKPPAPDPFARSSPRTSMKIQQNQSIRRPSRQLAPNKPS

`O=C(CCCCCCn1cc(-c2ncnc3[nH]ccc23)cn1)NO` had a bioavailability in [1] of 1.4%. Further, the IC50 at Histone deacetylase 8 amounted to 469 nM; in the data set on PC-3 it was 2410 nM; in the data set with TAMH it was 4630 nM; in data set [3], 17 nM; in data set [6], 569 nM; in data set [7], 19 nM. Further, the half-life in data set [2] is 34.8 min. Besides, the solubility thermodynamic at 3 h in data set [4] was found to be 66.2 µg/mL (≈ 202 µM). Moreover, the Activity in [5] came out at 29%.

The values are drawn from ChEMBL document CHEMBL4028864 (J Med Chem, 2017).
